ChEMBL document CHEMBL1124029, “Novel DNA groove binding alkylators: design, synthesis, and biological evaluation” (1988)

How the values were obtained:
Semliki Forest virus = test: Minimum inhibitory concentration required to reduce virus induced forest virus in Vero B cell cultures; type: functional
rhinovirus A9 = test: Minimum inhibitory concentration required to reduce virus induced cytopathogenicity by 50% against rhino-9 virus in WI-38 cell cultures; type: functional; details: Rhinovirus A
L1210 [1] = test: Percent inhibition of proliferation of Murine Leukemia (L1210) cells was measured; type: functional, Mus musculus; set-up: concentration or dose not given beside the values
Method in brief: (§1)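 Mouse leukemia L1210 cells were grown in McCoy's 5A medium and P388D1 cells in Fischer's medium, each with 10% fetal calf serum. Compounds were dissolved in water, or sonicated and given as a suspension if poorly soluble. Cells were seeded at 1×10^5 per well and grown 72 h at 37 °C in 5% CO2. Viability was read by MTT formazan optical density at 570 nm (reference 630 nm).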

MOLT-4F = test: Inhibition of proliferation of Human T Lymphoblast (Molt/4F) cells was measured; type: functional; details: read-out: ID50 (the source's name)
L1210 [2] = test: Inhibition of proliferation of Murine Leukemia (L1210) cells was measured; type: functional; details: Mus musculus, read-out: ID50 (the source's name)
Coxsackievirus B4 [3] = test: Minimum inhibitory concentration required to reduce virus induced cytopathogenicity by 50% against Coxsackie type B4 virus in HeLa cell cultures; type: functional; details: Enterovirus B
FM3A = test: Inhibition of proliferation of Murine mammary carcinoma (FM3A) cells was measured; type: functional; details: Mus musculus, read-out: ID50 (the source's name)
Coxsackievirus B4 [4] = test: Minimum inhibitory concentration required to reduce virus induced cytopathogenicity by 50% against Coxsackie type B4 virus in Vero B cell cultures; type: functional; details: Enterovirus B
P388 = test: Percent inhibition of proliferation of Murine Leukemia (P388) cells was measured; type: functional, Mus musculus; set-up: concentration or dose not given beside the values; method in brief: as §1
[5] = (§2) Minimum cytotoxic concentration required to cause a microscopically detectable alteration of normal cell morphology; type: functional
Raji = test: Inhibition of proliferation of Human B Lymphoblast (Raji) cells was measured; type: functional; details: read-out: ID50 (the source's name)
Human alphaherpesvirus 1 = test: Minimum inhibitory concentration required to reduce virus induced cytopathogenicity by 50% against herpes simplex-1 virus in rabbit primary kidney cell cultures; type: functional
[6] = test system: Mammalian orthoreovirus 1; test: Minimum inhibitory concentration required to reduce virus induced cytopathogenicity by 50% against Reo-1 virus in WI-38 cell cultures; type: functional
Sindbis virus = test: Minimum inhibitory concentration required to reduce virus induced cytopathogenicity by 50% against sindbis virus in Vero B cell cultures; type: functional
Poliovirus 1 = test: Minimum inhibitory concentration required to reduce virus induced cytopathogenicity by 50% against polio type 1 virus in HeLa cell cultures; type: functional; details: Enterovirus C
[7] = test system: Vesicular stomatitis virus; test: Minimum inhibitory concentration required to reduce virus induced cytopathogenicity by 50% against Vesicular stomatitis virus in HeLa cell cultures; type: functional
Human rhinovirus 1A = test: Minimum inhibitory concentration required to reduce virus induced cytopathogenicity by 50% against rhino-1A virus in WI-38 cell cultures; type: functional
Human alphaherpesvirus 2 = test: Minimum inhibitory concentration required to reduce virus induced cytopathogenicity by 50% against herpes simplex-2 virus in rabbit primary kidney cell cultures; type: functional
[8] = as §2; type: functional; remark: listed apart in the source
[9] = Minimum inhibitory concentration required to reduce virus induced cytopathogenicity by 50% against para influenza virus in WI-38 cell cultures; type: functional
NAMALVA = test: Inhibition of proliferation of Human B Lymphoblast (Namalva) cells was measured; type: functional; details: read-out: ID50 (the source's name)
Hepatoma cell line = test: Inhibition of proliferation of Human hepatoma cells was measured; type: functional; details: read-out: ID50 (the source's name)

Row | Structure (SMILES) | MIC (Semliki Forest virus) [µg/mL] | MIC (rhinovirus A9) [µg/mL] | Inhibition (L1210 [1]) [%] | IC50 (MOLT-4F) [µg/mL] | IC50 (L1210 [2]) [µg/mL] | MIC (Coxsackievirus B4 [3]) [µg/mL] | IC50 (FM3A) [µg/mL] | MIC (Coxsackievirus B4 [4]) [µg/mL] | Inhibition (P388) [%] | MCC [5] [µg/mL] | IC50 (Raji) [µg/mL] | MIC (Human alphaherpesvirus 1) [µg/mL] | MIC [6] [µg/mL] | MIC (Sindbis virus) [µg/mL] | MIC (Poliovirus 1) [µg/mL] | MIC [7] [µg/mL] | MIC (Human rhinovirus 1A) [µg/mL] | MIC (Human alphaherpesvirus 2) [µg/mL] | MCC [8] [µg/mL] | MIC [9] [µg/mL] | also measured
1 | Cl.Cn1cc(NC(=O)c2cc(NC(=O)C(Cl)(Cl)Cl)cn2C)cc1C(=O)NCCC(=N)N | > 100 | > 40 | 28 | 84.3 | 30.5 | > 40 | > 100 | > 100 | 55 | > 200 | 68.7 | > 100 | > 40 | > 100 | > 40 | > 40 | > 40 | > 100 | > 100 | > 100 | –
2 | Cl.Cn1cc(NC(=O)c2cc(NC(=O)CCl)cn2C)cc1C(=O)NCCC(=N)N | > 100 | – | 29 | 28.7 | 8.7 | > 100 | 13.3 | > 100 | 38 | – | 3.09 | 70 | > 100 | > 100 | > 100 | > 200 | – | 70 | ≥ 100 | > 100 | IC50 (NAMALVA): 5.3 µg/mL; IC50 (Hepatoma cell line): 3.63 µg/mL
3 | Cl.Cn1cc(NC(=O)c2cc(NC(=O)CF)cn2C)cc1C(=O)NCCC(=N)N | > 200 | > 200 | 0 | 32.3 | 40.3 | – | ≥ 100 | > 200 | 0 | > 100 | 33.1 | 150 | > 100 | > 200 | – | 100 | > 200 | 100 | > 200 | > 40 | IC50 (NAMALVA): 32.3 µg/mL
4 | Cl.Cn1cc(NC(=O)c2cc(NC(=O)CCCCl)cn2C)cc1C(=O)NCCC(=N)N | – | – | 0 | > 100 | > 100 | – | 74.1 | – | 0 | > 200 | > 100 | 300 | – | – | – | > 400 | – | 150 | > 200 | – | –
5 | Cl.Cl.Cn1cc(NC(=O)c2cc(NC(=O)c3cc(NC=O)cn3C)cn2C)cc1C(=O)NCCC(=N)N | > 200 | – | – | 28.4 | 27.1 | – | 30.6 | > 200 | – | > 200 | 23.7 | 70 | > 200 | > 200 | – | > 100 | – | 70 | > 200 | > 200 | IC50 (NAMALVA): 22.5 µg/mL; IC50 (Hepatoma cell line): 54.7 µg/mL
6 | Cl.Cn1cc(NC(=O)c2cc(NC(=O)C3CC3)cn2C)cc1C(=O)NCCC(=N)N | > 100 | 20 | 3 | 7.8 | > 100 | – | > 100 | > 100 | 8 | > 200 | 26.7 | 20 | > 100 | > 100 | – | > 100 | > 40 | 40 | 100 | > 100 | –
7 | CC[N+](CC)(CC)CC.Cn1cc(NC(=O)c2cc(NC(=O)C(Cl)Cl)cn2C)cc1C(=O)NCCC(=N)N.O=S(=O)([O-])O | > 100 | 40 | 13 | 27.2 | > 100 | > 100 | > 100 | > 40 | 28 | > 200 | 24.1 | 70 | > 200 | > 100 | > 100 | > 200 | 40 | 70 | 200 | > 100 | –
8 | Cl.Cl.Cn1cc(NC(=O)c2cc(NC(=O)CNC(=N)N)cn2C)cc1C(=O)NCCC(=N)N [CONGOCIDINE] | > 200 | – | – | > 100 | – | – | – | > 200 | – | – | – | > 10 | > 200 | > 200 | – | > 10 | – | > 10 | > 400 | > 100 | IC50 (Hepatoma cell line): 44.7 µg/mL
